This is an account of results in ChEMBL document CHEMBL1145087 (J Med Chem, 2003).

Where only a bound is given, the exact number is not on record here.

The target of assay [1] is T1, Mineralocorticoid receptor (Homo sapiens) (UniProt P08235).
T1 sequence (whole entry): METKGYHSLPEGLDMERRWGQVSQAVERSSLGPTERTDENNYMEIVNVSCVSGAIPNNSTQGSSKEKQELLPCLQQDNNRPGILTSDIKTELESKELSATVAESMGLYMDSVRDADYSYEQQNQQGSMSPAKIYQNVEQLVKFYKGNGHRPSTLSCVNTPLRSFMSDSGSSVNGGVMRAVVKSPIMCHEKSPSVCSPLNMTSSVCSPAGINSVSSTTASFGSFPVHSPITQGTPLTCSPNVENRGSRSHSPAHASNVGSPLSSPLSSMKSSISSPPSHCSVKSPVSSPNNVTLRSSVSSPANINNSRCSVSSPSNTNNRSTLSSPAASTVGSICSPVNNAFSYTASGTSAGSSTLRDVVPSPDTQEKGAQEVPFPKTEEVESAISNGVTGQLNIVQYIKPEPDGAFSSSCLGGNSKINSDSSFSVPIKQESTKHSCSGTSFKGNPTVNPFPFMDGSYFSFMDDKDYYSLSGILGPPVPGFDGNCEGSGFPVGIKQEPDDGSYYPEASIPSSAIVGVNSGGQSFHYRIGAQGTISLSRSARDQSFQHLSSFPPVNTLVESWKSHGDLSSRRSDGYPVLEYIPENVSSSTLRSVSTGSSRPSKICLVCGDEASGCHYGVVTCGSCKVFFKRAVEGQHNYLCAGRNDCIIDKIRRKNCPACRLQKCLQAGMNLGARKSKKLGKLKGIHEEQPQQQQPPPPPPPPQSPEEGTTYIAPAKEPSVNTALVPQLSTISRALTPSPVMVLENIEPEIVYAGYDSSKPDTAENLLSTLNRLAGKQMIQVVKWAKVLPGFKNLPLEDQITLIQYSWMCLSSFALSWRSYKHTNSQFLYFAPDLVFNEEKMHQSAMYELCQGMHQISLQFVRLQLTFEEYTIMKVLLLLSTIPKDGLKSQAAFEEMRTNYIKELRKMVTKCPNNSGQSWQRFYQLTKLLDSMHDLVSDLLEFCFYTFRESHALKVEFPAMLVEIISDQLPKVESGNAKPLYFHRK
The assay is described as follows: Agonistic efficacy against human Mineralocorticoid receptor. It is filed as functional. The gist of the method:
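Cell-based cotransfection assay for hMR in 96-well format. Agonist activity is read as normalized LUC expression. Efficacy is expressed relative to the maximal LUC response to aldosterone.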

Assay [2] concerns the target T2, Progesterone receptor (Homo sapiens, UniProt P06401).
T2 sequence (P06401 whole entry): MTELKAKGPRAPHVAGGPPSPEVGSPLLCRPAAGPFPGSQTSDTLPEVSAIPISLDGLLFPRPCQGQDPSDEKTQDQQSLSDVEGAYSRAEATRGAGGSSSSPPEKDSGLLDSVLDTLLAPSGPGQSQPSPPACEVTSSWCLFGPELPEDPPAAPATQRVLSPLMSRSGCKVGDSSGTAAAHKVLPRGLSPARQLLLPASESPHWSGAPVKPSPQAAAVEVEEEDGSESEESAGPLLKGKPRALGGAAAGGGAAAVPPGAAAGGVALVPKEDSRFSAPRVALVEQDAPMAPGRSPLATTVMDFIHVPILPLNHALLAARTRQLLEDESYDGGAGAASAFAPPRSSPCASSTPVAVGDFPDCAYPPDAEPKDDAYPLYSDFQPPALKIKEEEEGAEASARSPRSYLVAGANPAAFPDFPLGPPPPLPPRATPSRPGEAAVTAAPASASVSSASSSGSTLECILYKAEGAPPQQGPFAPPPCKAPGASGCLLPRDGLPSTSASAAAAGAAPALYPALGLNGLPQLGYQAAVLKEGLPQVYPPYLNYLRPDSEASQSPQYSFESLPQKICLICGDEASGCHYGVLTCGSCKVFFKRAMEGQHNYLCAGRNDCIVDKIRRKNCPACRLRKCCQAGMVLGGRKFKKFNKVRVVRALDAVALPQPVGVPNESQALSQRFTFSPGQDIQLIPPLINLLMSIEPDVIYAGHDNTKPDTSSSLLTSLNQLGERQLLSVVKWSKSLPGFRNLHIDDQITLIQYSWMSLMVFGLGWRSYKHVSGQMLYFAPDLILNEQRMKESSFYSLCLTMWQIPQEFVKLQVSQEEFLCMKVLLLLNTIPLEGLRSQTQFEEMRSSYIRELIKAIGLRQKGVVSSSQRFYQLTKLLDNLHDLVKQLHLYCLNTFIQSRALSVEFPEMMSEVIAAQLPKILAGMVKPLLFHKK
The assay is described as follows: Binding affinity towards human progesterone receptor A isoform using progesterone as radioligand.

The target in assay [3] is T3, Progesterone receptor (Homo sapiens) (UniProt P06401).
T3 sequence (whole entry): T2 sequence (P06401 whole entry)
Kind of assay: Percent agonistic effect towards human progesterone receptor in T47D breast cancer cells. It is filed as functional, cell-based.

The species named for assay [4] is Homo sapiens. The assay is described as follows: Relative potency for human glucocorticoid and progesterone receptors.
Assay [5] is filed under the species Homo sapiens. Kind of assay: Relative potency for human mineralocorticoid and progesterone receptors.
For assay [6], the target named is T3, Progesterone receptor (Homo sapiens). Kind of assay: Percent agonistic effect towards human progesterone receptor in CV-1 cells. The format is functional, cell-based.
Assay [7] deals with T4, Estrogen receptor (Homo sapiens, UniProt Q92731+P03372).
Assay [8] deals with T4, Estrogen receptor. The assay is described as follows: Antagonistic efficacy against human estrogen receptor. It is filed as functional. The procedure, abridged:
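Cotransfection LUC reporter assay for hER. Antagonist efficacy is the % maximal inhibition of a standard agonist (estradiol is the reference agonist for hER) applied at its EC50.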

In assay [9] the target is T5, Mineralocorticoid receptor (Homo sapiens, UniProt P08235).
T5 sequence (P08235 whole entry): T1 sequence (whole entry)
Kind of assay: Inhibitory activity against human Mineralocorticoid receptor.

`CC1=CC(C)(C)Nc2ccc3c(c21)/C(=C/c1ccccc1)Oc1c(F)cccc1-3`: the Efficacy in assay [1] is more than 20%; in [3], 45%; in assay [6], 171%. In [2], this compound gave a Ki of 0.00061 µM. The figures for the Ratio in [4] and in assay [5] were 119 and more than 1000, respectively.
On to `CC1=CC(C)(C)Nc2ccc3c(c21)/C(=C/c1ccncc1C)Oc1ccc(F)cc1-3`, for which the Efficacy came out at 71% in [1], 46% in [3], 44% in [8] and 138% in assay [6]. This compound gave a Ki in [2] of 0.0014 µM. The figures for the IC50 in assay [7] and in assay [9] were 1.149 µM and 0.363 µM, respectively. Besides, the values for the Ratio in [4] and in assay [5] were 54 and 511, respectively.
On to `CCc1ccccc1/C=C1\Oc2ccc(F)cc2-c2ccc3c(c21)C(C)=CC(C)(C)N3`, for which the Efficacy in assay [1] turned out to be 50%; in [3] it was 51%; in assay [6], 161%. The compound also displayed a Ki in assay [2] of 0.0023 µM. Besides, the Ratio was 39 in [4] and 167 in [5]. Moreover, half-maximal inhibition in [9] (IC50) was put at 0.334 µM.
As to `CC1=CC(C)(C)Nc2ccc3c(c21)/C(=C/c1ccsc1)Oc1ccc(F)cc1-3`, the Efficacy came to 63% in [1], 48% in [3], 36% in assay [8] and 174% in assay [6]. Further, the Ki in assay [2] turned out to be 0.0013 µM. In addition, the results for the IC50 in assay [7] and in assay [9] were 3.488 µM and 1.9 µM, respectively. Further, the Ratio in assay [4] was 141; in [5], more than 1000.
For `CC1=CC(C)(C)Nc2ccc3c(c21)/C(=C/c1ccccc1C)Oc1c(F)cccc1-3`, the Efficacy worked out at 70% in [1], 43% in assay [3], 41% in [8] and 163% in assay [6]. Further, in [2], the Ki came out at 0.0015 µM. For the same compound, the IC50 in [7] was found to be 2.443 µM; in [9] it was 1.85 µM. Further, the Ratio in assay [4] is 212; in assay [5], more than 1000.

In general, Ki refers to the dissociation constant of the complex between target and ligand, obtained from inhibition or displacement. Read a low Ki as higher affinity. What is called IC50 is the midpoint of a concentration-inhibition curve. Lower therefore signals greater potency.
